Compound activity: PubChem, Johns Hopkins Ion Channel Center
Compounds with a hit are over-represented: about 2.3% of the library has one in this group of screens.
TRPC4 inh – TRPC4 (mouse) channel inhibition | Q9QUQ5 | HEK293 TRPC4beta/mu-opioid, DAMGO-evoked Fluo4 calcium flux; stronger effect = lower value | B-score at 10 µM | actives 0.39% (n = 300,000);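 active = B-score over 3 SD under the library average, no early fluorescence shift, positive overall ratio signal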
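Assay system: TRPC4beta/mu-opioid receptor HEK293 cell line; compound dosing: single concentration per test compound; detection: Fluo4 Ca2+ flux fluorescence; evaluation: per-well B score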
TRPC4 act – TRPC4 (mouse) channel activation. AID 2237. actives 0.49% (n = 310,000). HEK293 TRPC4beta/mu-opioid, Fluo4 calcium fluorescence; stronger effect = higher value. Q9QUQ5. B-score at 10 µM;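 active = B-score above 5 SD of library B-scores, and initial fluorescence ratio not above library mean plus 5 SD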;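 note: positive B-score marks a calcium rise read as TRPC4 activation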
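Assay system: HEK293 stable line with TRPC4beta plus mu-opioid receptor. Times: dye 45 min RT, read 110 s. Measured by: kinetic Fluo4 calcium fluorescence. Measure: B score of integrated ratio. Controls: assay buffer as low control, maximal DAMGO as high control.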
TRPC6 inh – blocks the mouse TRPC6 cation channel; Q61143; HEK293-TRPC6, membrane potential dye, ACh-evoked depolarization; stronger effect = lower value; B-score at 10 µM; actives 1.1% (n = 310,000); AID 2553;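 active = B-score under library mean minus 3 SD, initial fluorescence not abnormally high, positive integrated signal ratio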;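 note: B-score derived from integrated fluorescence ratio over the kinetic read; more negative B-score means stronger inhibition of depolarization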
Target sequence (Q61143 whole entry, looked up): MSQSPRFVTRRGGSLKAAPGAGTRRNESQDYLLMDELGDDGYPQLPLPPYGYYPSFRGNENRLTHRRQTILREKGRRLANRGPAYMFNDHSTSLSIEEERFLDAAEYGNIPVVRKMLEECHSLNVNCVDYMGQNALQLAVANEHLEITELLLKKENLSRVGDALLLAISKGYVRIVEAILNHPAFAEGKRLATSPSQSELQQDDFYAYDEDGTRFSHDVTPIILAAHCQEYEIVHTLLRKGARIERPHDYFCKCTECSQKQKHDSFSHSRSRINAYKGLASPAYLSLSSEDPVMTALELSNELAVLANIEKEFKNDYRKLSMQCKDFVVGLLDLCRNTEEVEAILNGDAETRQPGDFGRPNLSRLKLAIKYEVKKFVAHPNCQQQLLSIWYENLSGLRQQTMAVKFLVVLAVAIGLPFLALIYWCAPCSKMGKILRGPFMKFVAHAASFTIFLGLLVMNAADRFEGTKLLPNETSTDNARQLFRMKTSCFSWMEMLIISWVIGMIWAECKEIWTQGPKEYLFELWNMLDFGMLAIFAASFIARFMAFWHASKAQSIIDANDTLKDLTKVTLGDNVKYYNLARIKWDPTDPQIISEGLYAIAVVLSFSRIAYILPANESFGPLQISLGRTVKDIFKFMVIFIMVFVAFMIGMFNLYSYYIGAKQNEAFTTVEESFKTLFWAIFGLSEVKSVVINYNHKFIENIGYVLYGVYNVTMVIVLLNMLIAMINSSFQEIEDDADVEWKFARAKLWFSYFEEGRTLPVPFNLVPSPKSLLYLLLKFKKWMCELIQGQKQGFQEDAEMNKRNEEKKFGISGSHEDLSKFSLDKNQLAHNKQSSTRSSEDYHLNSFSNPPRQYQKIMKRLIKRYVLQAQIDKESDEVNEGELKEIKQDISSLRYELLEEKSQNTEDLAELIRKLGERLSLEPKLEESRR
TRPC4 potent – TRPC4 (mouse) allosteric potentiation; B-score at 10 µM; actives 0.42% (n = 310,000); HEK293 TRPC4beta/mu-opioid, DAMGO EC20, Fluo-4 Ca2+ flux; stronger effect = higher value; AID 2227; Q9QUQ5;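 active = B-score of calcium response area above 5 SD of library B-scores, with initial fluorescence ratio within 5 SD of library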;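 note: B-score of integrated fluorescence ratio over time as area under calcium response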
TRPC6 activator – mouse TRPC6 channel activation. B-score at 10 µM. HEK293-TRPC6 membrane potential dye fluorescence; stronger effect = higher value. AID 2550. actives 0.13% (n = 310,000);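 active = B-score of the integrated fluorescence ratio above library mean plus 3 SD, and starting fluorescence ratio within library mean plus 5 SD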;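 note: higher score means more depolarization so channel activation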
TRPC4 spec 2 – second selectivity test of TRPC6 inhibitors: effect on mouse TRPC4. actives 42% (n = 920). HEK293 TRPC4/MOR, membrane potential dye fluorescence; channel activated by saturating DAMGO dose. shares compounds with TRPC6 inh. inhibition, % at 10 µM;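 active = compounds whose fluorescence signal differed from control wells by over 3 SD, either direction, in both duplicate plates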
TRPC4 spec – tests whether TRPC6 inhibitors also affect mouse TRPC4. HEK293 TRPC4/mu-opioid, membrane potential fluorescence. AID 2777. activity change, negative = inhibition, % at 10 µM. shares compounds with TRPC6 inh. actives 61% (n = 920);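 active = rise or fall in signal beyond 3 SD of buffer-only wells in both replicate plates, either sign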;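 note: integrated kinetic ratio of fluorescence range over baseline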
HEK293 MPD ctr 2-1 – second counter-screen for TRPC6 inhibitors: parental HEK293 cells; actives 31% (n = 920); signal change vs control, % at 10 µM; parental HEK293 membrane potential dye fluorescence; maximal acetylcholine challenge after compound addition; shares compounds with TRPC6 inh;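 active = membrane potential signal moving either way by over 3 SD of the maximum-effect control, in both duplicate plates, meaning non-specific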
HEK293 MPD ctr-1 – counter-screen for TRPC6 inhibitors: effect in parental HEK293 cells. shares compounds with TRPC6 inh. parental HEK293 membrane potential dye fluorescence. membrane potential signal change, % at 10 µM. actives 60% (n = 920). AID 2780;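 active = membrane potential signal shifting up or down by more than 3 SD of buffer-only wells, on both duplicate plates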
HEK293 MPD ctr-2 – checks TRPC6 modulator effects in parental HEK293 cells; AID 488924; actives 51% (n = 2,400); membrane potential dye fluorescence; membrane potential signal change, % at 10 µM; shares compounds with TRPC6 inh;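 active = membrane potential signal moves up or down beyond 5 SD from buffer-only wells, on both duplicate plates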
HEK293 MPD ctr 2-2 – parental HEK293 nonspecific activity of TRPC6 modulators, second screen | shares compounds with TRPC6 inh | inhibition, % at 10 µM | actives 14% (n = 2,400) | membrane potential dye fluorescence; after compound, maximal acetylcholine stimulation;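 active = membrane potential signal drops by more than 5 SD from the mean control signal, in both duplicate plates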;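 note: plate controls were acetylcholine ECmax control wells for no effect and buffer only wells for full effect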
TRPC4 ctr mod – tests whether TRPC6 modulators also affect mouse TRPC4. shares compounds with TRPC6 inh. HEK293 TRPC4/mu-opioid, membrane potential fluorescence. percent change from control (negative = decrease, positive = increase), % at 10 µM. actives 69% (n = 2,400). AID 488927;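 active = membrane potential signal moved up or down beyond 5 SD of buffer control wells, in both duplicate plates, actives on both sides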;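 note: plate controls were assay buffer wells for no effect and DAMGO maximal-effect wells for full effect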
TRPC4/MOR inh 2 – second check of whether TRPC6 modulators also affect mouse TRPC4; shares compounds with TRPC6 inh; inhibition, % at 10 µM; HEK293 TRPC4/mu-opioid, membrane potential dye fluorescence; stimulated with maximal-effect DAMGO; actives 55% (n = 2,400);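 active = drop in membrane potential signal beyond 5 SD of the control wells in both duplicate plates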;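 note: TRPC4 counter screen for TRPC6 hits run under conditions tuned for TRPC6 not TRPC4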
TRPC6 inh conf – mouse TRPC6 inhibitor confirmation; shares compounds with TRPC6 inh; actives 43% (n = 3,300); inhibition, % at 10 µM; HEK293-TRPC6, membrane potential dye, ACh-evoked depolarization;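 active = fluorescence ratio falls more than 5 SD below the full-stimulation control mean, in both duplicate runs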;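 note: integrated fluorescence ratio of peak minus minimum over baseline after agonist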
TRPC6 act confirm – mouse TRPC6 activator confirmation; activation, % at 10 µM; HEK293-TRPC6 membrane potential dye fluorescence, FDSS; actives 11% (n = 2,800); shares compounds with TRPC6 inh; AID 488961;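 active = ratio signal rise beyond 5 SD above unstimulated control wells' mean, seen in both duplicate runs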;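 note: plate controls were buffer EC0 wells for no effect and acetylcholine ECmax response for full effect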
Active calls of the source: *; i = inactive; · = no result shown.

SMILES	TRPC4 inh	TRPC4 act	TRPC6 inh	TRPC4 potent	TRPC6 activator	HEK293 MPD ctr-2	HEK293 MPD ctr 2-2	TRPC4 ctr mod	TRPC4/MOR inh 2	TRPC6 inh conf	TRPC6 act confirm	others
CC(C)Oc1cccc(C(=O)C2CCCN(C(=O)CCn3cnnn3)C2)c1 (stereo unspecified)	i	i	i	i	i	·	·	·	·	·	·
CC1(C(O)(C#CC[N+]2(C)CCCCC2)c2ccccc2)CCCC1 (stereo unspecified)	i	i	-10.9*	i	i	·	·	·	·	106.6%*	i	TRPC4 spec 2=i;TRPC4 spec=i;HEK293 MPD ctr 2-1=-25.5%*;HEK293 MPD ctr-1=i
Fc1ccc(COc2ccc(Br)cc2CNCC2CCCO2)cc1 (stereo unspecified)	i	i	i	i	i	·	·	·	·	·	·
CS(=O)(=O)N(CC(=O)N1CCc2ccccc2C1)Cc1ccccc1	i	i	-6.53*	i	i	i	i	12.0%*	i	i	·
COc1ccc(-n2cnnc2SCC(=O)Nc2cc(S(=O)(=O)N3CCCCC3)ccc2C)cc1	i	i	-6.09*	i	i	i	i	i	i	i	i
CCN1C(=O)C(=O)N(CC(=O)c2[nH]c(C)c(C(C)=O)c2C)C1=O	i	i	i	i	i	·	·	·	·	·	·
CCN(CC)CCn1c(NCc2nc3ccccc3n2Cc2ccccc2)nc2ccccc21	i	i	-7.1*	i	i	·	·	·	·	53.0%*	i	TRPC4 spec 2=36.5%*;TRPC4 spec=18.0%*;HEK293 MPD ctr 2-1=275.5%*;HEK293 MPD ctr-1=8.3%*
Oc1ccc(-c2[nH]ncc2-c2cccc3cccnc23)c(O)c1	i	i	i	i	i	·	·	·	·	·	·
Cc1c(NC(=O)CN2CCN(c3ccc(O)cc3)CC2)c(=O)n(-c2ccccc2)n1C	i	i	i	i	i	·	·	·	·	·	·
COc1ccc(C(C(=O)NCCC(C)C)N(CCN2CCOCC2)C(=O)Cn2nnc3ccccc32)c(OC)c1 (stereo unspecified)	i	i	i	i	28.2*	483.5%*	i	85.5%*	i	i	298.5%*
N=C1/C(=C\c2coc3ccccc3c2=O)C(=O)N=C2SC=CN12	i	i	-7.96*	i	26.4*	640.0%*	118.5%*	119.0%*	77.0%*	i	107.0%*
CCc1ccc(-c2nc(CS(=O)CC(=O)NC3CCCCCC3)c(C)o2)cc1 (stereo unspecified)	i	i	i	i	i	·	·	·	·	·	·
CSc1nc(SCC(=O)NCC2CCCO2)c2c3c(sc2n1)CN(C)CC3 (stereo unspecified)	i	i	-4.99*	i	i	-134.5%*	i	-28.5%*	i	i	i
CCOC(=O)CN1C(=O)C(=O)N(Cc2c(Cl)cccc2Cl)C1=O	i	i	-5.57*	i	i	i	i	i	i	i	i
CCN(CC)S(=O)(=O)c1cccc(NC(=O)CNC2CCCCCC2)c1	i	i	-6.48*	i	i	i	i	i	65.5%*	43.0%*	i
CCn1nnnc1SCC(=O)N1CCCCC1	i	i	i	i	i	·	·	·	·	·	·
CCOC(=O)c1cnc2c(-c3ccccc3)c(-c3ccccc3)nn2c1C	i	i	i	i	i	·	·	·	·	·	·
CC(Cc1ccco1)NC(=O)c1cccc(S(=O)(=O)N(C)C)c1 (stereo unspecified)	i	i	i	i	i	·	·	·	·	·	·
CCCCOc1ccc(C2/C(=C(/O)c3ccc4c(c3)CC(C)O4)C(=O)C(=O)N2CCCN2CCOCC2)cc1OC (stereo unspecified)	i	i	i	i	i	·	·	·	·	·	·
O=C(NC1CCCC1)C(c1ccccc1)N(Cc1cccnc1)C(=O)Cc1cccs1 (stereo unspecified)	i	i	-6.12*	i	i	194.0%*	i	50.5%*	i	i	·
CCCCNC(=O)CCn1nc(-c2ccccc2)c2ccccc2c1=O	i	i	-7.89*	i	i	·	·	·	·	i	·	TRPC4 spec 2=i;TRPC4 spec=7.5%*;HEK293 MPD ctr 2-1=i;HEK293 MPD ctr-1=5.7%*
CCCn1c(=N)c(C#N)cc2c(=O)n3ccccc3nc21	i	i	-8.26*	i	i	-260.5%*	i	-44.5%*	44.0%*	37.5%*	i
COc1ccccc1C(=O)N/C(=C\c1cn(C)c2ccccc12)C(=O)NCCCN1CCOCC1	i	i	i	i	i	·	·	·	·	·	·
COc1ccc(-n2c(O)c(/C=N/NS(=O)(=O)c3ccc(C)cc3)c3ccccc3c2=O)cc1OC	i	i	i	i	29*	241.5%*	i	11.0%*	i	i	96.0%*
Cc1nn(CC(=O)NCCCc2ccccc2)c(C)c1[N+](=O)[O-]	i	i	i	i	i	·	·	·	·	·	·
Cc1ccc(C)c(C(=O)COC(=O)c2ccccc2N2C(=O)C3C4CCC(C4)C3C2=O)c1 (stereo unspecified)	i	i	i	i	i	·	·	·	·	·	·
Cn1cnc([N+](=O)[O-])c1Sc1ccc(Br)cc1	i	i	i	i	i	·	·	·	·	·	·
